Experimental findings from ChEMBL document CHEMBL1126724, “Multiple binding modes for the receptor-bound conformations of cyclic AII agonists” (J Med Chem, 1993) are described below.

*1 amine or outer side, *2 acyl side, *3 side chain or, on linkers, in order; H or OH if unused. Where a SMILES comes first, the peptide text is derived from it. Bridges are numbered along the chain shown (N, C = ends). Roman numbers before positions name the chains, in order. [ ]: non-standard residue; d: D form. Pro(4R-SH) = O=C([C@@H]1C[C@@H](S[*:3])CN1[*:1])[*:2]; Pro(4S-SH) = O=C([C@@H]1C[C@H](S[*:3])CN1[*:1])[*:2]; hCys = N[C@@H](CCS)C(=O)O; Orn = NCCC[C@H](N)C(=O)O; Sar = CNCC(=O)O

The species named for one assay is Oryctolagus cuniculus. Kind of assay: Agonist efficacy assessed from contractile responses on rabbit aorta (AT1). The format is functional. An outline of the steps:
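Rabbit thoracic aortic rings held in 20-mL baths of Krebs-bicarbonate at 37 °C, gassed with 5% CO2 in oxygen. Resting tension 4.0 g, 90-min equilibration. Peptides added cumulatively until maximal response. EC50 read graphically from the curves as the concentration giving 50% of maximal contraction.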

Assay [1] addresses T1, Angiotensin II receptor (AT-1) type-1 (Rattus norvegicus, UniProt P29089+P25095).
T1 sequence (P29089 whole entry): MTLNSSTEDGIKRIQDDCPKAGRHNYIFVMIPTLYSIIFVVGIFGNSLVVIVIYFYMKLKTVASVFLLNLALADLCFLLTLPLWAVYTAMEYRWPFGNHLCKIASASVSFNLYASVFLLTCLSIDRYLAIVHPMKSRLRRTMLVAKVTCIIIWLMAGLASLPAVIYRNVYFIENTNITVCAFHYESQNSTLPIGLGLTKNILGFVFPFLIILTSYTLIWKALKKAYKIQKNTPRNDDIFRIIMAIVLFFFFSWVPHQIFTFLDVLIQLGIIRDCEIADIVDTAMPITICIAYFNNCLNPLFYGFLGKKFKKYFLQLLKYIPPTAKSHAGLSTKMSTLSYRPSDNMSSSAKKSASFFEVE
T1 sequence (P25095 whole entry): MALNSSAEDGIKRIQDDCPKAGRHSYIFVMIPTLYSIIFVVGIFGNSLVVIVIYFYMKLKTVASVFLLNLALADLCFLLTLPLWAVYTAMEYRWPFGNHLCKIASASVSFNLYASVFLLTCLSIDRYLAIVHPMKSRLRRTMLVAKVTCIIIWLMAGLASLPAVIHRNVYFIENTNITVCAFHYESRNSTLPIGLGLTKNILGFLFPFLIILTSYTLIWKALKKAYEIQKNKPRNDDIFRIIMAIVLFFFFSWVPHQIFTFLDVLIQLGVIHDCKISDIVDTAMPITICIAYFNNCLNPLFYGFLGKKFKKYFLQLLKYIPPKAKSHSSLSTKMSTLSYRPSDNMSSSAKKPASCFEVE
Kind of assay: In vitro binding affinity to the angiotensin II receptor, type 1 in rat liver. An outline of the steps:
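Buffer: 50 mM NaH2PO4 pH 7.1 with 100 μM bacitracin, 0.2% BSA, 100 mM NaCl, 10 mM MgCl2, 1 mM EGTA. Incubated 1 h at 25 °C, then filtered, and filters counted. IC50 from weighted nonlinear regression to the mass action equation.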

Take `CNCC(=O)N[C@@H](CCCN=C(N)N)C(=O)N1C[C@@H]2C[C@H]1C(=O)N[C@@H](Cc1ccc(O)cc1)C(=O)N[C@H](C(=O)N[C@@H](Cc1c[nH]cn1)C(=O)N1CCC[C@H]1C(=O)N[C@@H](Cc1ccccc1)C(=O)O)CSSC[C@H](C(=O)N[C@H](Cc1c[nH]cn1)C(=O)N1CCC[C@@H]1C(=O)N[C@H](Cc1ccccc1)C(=O)O)NC(=O)[C@@H](Cc1ccc(O)cc1)NC(=O)[C@H]1C[C@H](CN1C(=O)[C@@H](CCCN=C(N)N)NC(=O)CNC)SS2`: the concentration giving a half-maximal response (EC50) in the assay filed under Oryctolagus cuniculus was found to be 460 nM. The compound also displayed a half-inhibitory concentration (IC50) in assay [1] of 190 nM.

Consider `CNCC(=O)N[C@@H](CCCN=C(N)N)C(=O)N[C@H]1CSSC[C@@H](C(=O)N[C@@H](Cc2c[nH]cn2)C(=O)N2CCC[C@H]2C(=O)N[C@@H](Cc2ccccc2)C(=O)O)NC(=O)[C@H](Cc2ccc(O)cc2)NC1=O` (H-[Sar]RCYCHPF-OH; disulfide 3-5), for which the IC50 in assay [1] came to 7.6 nM.

In assay [1], `CNCC(=O)N[C@@H](CCCN=C(N)N)C(=O)N[C@H]1CSSC[C@@H](C(=O)N[C@@H](Cc2ccccc2)C(=O)O)NC(=O)[C@H](Cc2c[nH]cn2)NC(=O)[C@H](C(C)C)NC(=O)[C@H](Cc2ccc(O)cc2)NC1=O` (H-[Sar]RCYVHCF-OH; disulfide 3-7) registered an IC50 of 1230 nM.

Turning to `CNCC(=O)N[C@@H](CCCN=C(N)N)C(=O)N[C@H]1CSSC[C@@H](C(=O)O)NC(=O)[C@@H]2CCCN2C(=O)[C@H](Cc2c[nH]cn2)NC(=O)[C@H](C(C)C)NC(=O)[C@H](Cc2ccc(O)cc2)NC1=O` (H-[Sar]RCYVHPC-OH; disulfide 3-8), the IC50 in assay [1] turned out to be 520 nM.

On to `CNCC(=O)N[C@@H](CCCN=C(N)N)C(=O)N[C@H]1CSS[C@@H]2C[C@@H](C(=O)N[C@@H](Cc3c[nH]cn3)C(=O)N3CCC[C@H]3C(=O)N[C@@H](Cc3ccccc3)C(=O)O)N(C2)C(=O)[C@H](Cc2ccc(O)cc2)NC1=O` (H-[Sar]RCY[Pro(4R-SH)]HPF-OH; disulfide 3-5), for which the concentration giving a half-maximal response (EC50) in the assay listed under Oryctolagus cuniculus was determined as 160 nM. The same compound gave an IC50 in assay [1] of 18 nM.

For `CNCC(=O)N[C@@H](CCCN=C(N)N)C(=O)N[C@H]1CSS[C@H]2C[C@@H](C(=O)N[C@@H](Cc3c[nH]cn3)C(=O)N3CCC[C@H]3C(=O)N[C@@H](Cc3ccccc3)C(=O)O)N(C2)C(=O)[C@H](Cc2ccc(O)cc2)NC1=O` (H-[Sar]RCY[Pro(4S-SH)]HPF-OH; disulfide 3-5), in assay [1], the half-maximal inhibitory concentration (IC50) came out at 62 nM.

For the compound `CNCC(=O)N[C@@H](CCCN=C(N)N)C(=O)N[C@H]1CSSCC[C@@H](C(=O)N[C@@H](Cc2c[nH]cn2)C(=O)N2CCC[C@H]2C(=O)N[C@@H](Cc2ccccc2)C(=O)O)NC(=O)[C@H](Cc2ccc(O)cc2)NC1=O` (H-[Sar]RCY[hCys]HPF-OH; disulfide 3-5), the IC50 in assay [1] is given as 2.6 nM.

`CNCC(=O)N[C@@H](CCCN=C(N)N)C(=O)N[C@H]1CC(=O)NCCCC[C@@H](C(=O)N[C@@H](Cc2c[nH]cn2)C(=O)N2CCC[C@H]2C(=O)N[C@@H](Cc2ccccc2)C(=O)O)NC(=O)[C@H](Cc2ccc(O)cc2)NC1=O` (H-[Sar]RDYKHPF-OH; lactam 3-5): the EC50 in the assay filed under Oryctolagus cuniculus stood at 53 nM. This compound gave a concentration for half-maximal inhibition (IC50) in assay [1] of 12 nM.

`CNCC(=O)N[C@@H](CCCN=C(N)N)C(=O)N[C@H]1CC(=O)NCCC[C@@H](C(=O)N[C@@H](Cc2c[nH]cn2)C(=O)N2CCC[C@H]2C(=O)N[C@@H](Cc2ccccc2)C(=O)O)NC(=O)[C@H](Cc2ccc(O)cc2)NC1=O` (H-[Sar]RDY[Orn]HPF-OH; lactam 3-5) had an IC50 in assay [1] of 683 nM.

`CNCC(=O)N[C@@H](CCCN=C(N)N)C(=O)N[C@H]1CCC(=O)NCCCC[C@@H](C(=O)N[C@@H](Cc2c[nH]cn2)C(=O)N2CCC[C@H]2C(=O)N[C@@H](Cc2ccccc2)C(=O)O)NC(=O)[C@H](Cc2ccc(O)cc2)NC1=O` (H-[Sar]REYKHPF-OH; lactam 3-5) returned an IC50 in assay [1] of 89 nM.

Compound `CNCC(=O)N[C@@H](CCCN=C(N)N)C(=O)N[C@H](C(=O)N[C@@H](Cc1ccc(O)cc1)C(=O)N[C@H]1CSSC[C@@H](C(=O)O)NC(=O)[C@@H]2CCCN2C(=O)[C@H](Cc2c[nH]cn2)NC1=O)C(C)C` (H-[Sar]RVYCHPC-OH; disulfide 5-8) had an IC50 in assay [1] of 1200 nM.

Take `CNCC(=O)N[C@@H](CCCN=C(N)N)C(=O)N1C[C@H]2C[C@H]1C(=O)N[C@@H](Cc1ccc(O)cc1)C(=O)N[C@H](C(=O)N[C@@H](Cc1c[nH]cn1)C(=O)N1CCC[C@H]1C(=O)N[C@@H](Cc1ccccc1)C(=O)O)CSS2` (H-[Sar]R[Pro(4R-SH)]YCHPF-OH; disulfide 3-5): the 50% inhibitory concentration (IC50) in assay [1] came out at 87 nM. This IC50 is about 14-fold lower than that of the compound before.

Turning to `CNCC(=O)N[C@@H](CCCN=C(N)N)C(=O)N1C[C@H]2C[C@H]1C(=O)N[C@@H](Cc1ccc(O)cc1)C(=O)N[C@H](C(=O)N[C@@H](Cc1c[nH]cn1)C(=O)N1CCC[C@H]1C(=O)N[C@@H](Cc1ccccc1)C(=O)O)CCSS2` (H-[Sar]R[Pro(4R-SH)]Y[hCys]HPF-OH; disulfide 3-5), in the assay listed under Oryctolagus cuniculus, the EC50 came out at 700 nM. For the same compound, the concentration for half-maximal inhibition (IC50) in assay [1] was found to be 29 nM.

`CNCC(=O)N[C@@H](CCCN=C(N)N)C(=O)N1C[C@@H]2C[C@H]1C(=O)N[C@@H](Cc1ccc(O)cc1)C(=O)N[C@H](C(=O)N[C@@H](Cc1c[nH]cn1)C(=O)N1CCC[C@H]1C(=O)N[C@@H](Cc1ccccc1)C(=O)O)CCSS2` (H-[Sar]R[Pro(4S-SH)]Y[hCys]HPF-OH; disulfide 3-5) gave an EC50 in the assay filed under Oryctolagus cuniculus of 440 nM. Moreover, the IC50 in assay [1] is given as 510 nM.

In the assay filed under Oryctolagus cuniculus, `CNCC(=O)N[C@@H](CCCN=C(N)N)C(=O)N[C@H]1CCSS[C@@H]2C[C@@H](C(=O)N[C@@H](Cc3c[nH]cn3)C(=O)N3CCC[C@H]3C(=O)N[C@@H](Cc3ccccc3)C(=O)O)N(C2)C(=O)[C@H](Cc2ccc(O)cc2)NC1=O` (H-[Sar]R[hCys]Y[Pro(4R-SH)]HPF-OH; disulfide 3-5) yielded a concentration giving a half-maximal response (EC50) of 13 nM. For the same compound, in assay [1], the half-inhibitory concentration (IC50) was determined as 1.3 nM.

On to `CNCC(=O)N[C@@H](CCCN=C(N)N)C(=O)N[C@H]1CCSSCC[C@@H](C(=O)N[C@@H](Cc2c[nH]cn2)C(=O)N2CCC[C@H]2C(=O)N[C@@H](Cc2ccccc2)C(=O)O)NC(=O)[C@H](Cc2ccc(O)cc2)NC1=O` (H-[Sar]R[hCys]Y[hCys]HPF-OH; disulfide 3-5), for which the EC50 in the assay filed under Oryctolagus cuniculus is 3.2 nM.

Consider `CNCC(=O)N[C@@H](CCCNC(=N)N)C(=O)N[C@H]1CCSSCC[C@@H](C(=O)N[C@@H](Cc2cnc[nH]2)C(=O)N2CCC[C@H]2C(=O)N[C@@H](Cc2ccccc2)C(=O)O)NC(=O)[C@H](Cc2ccc(O)cc2)NC1=O` (H-[Sar]R[hCys]Y[hCys]HPF-OH; disulfide 3-5), for which the IC50 in assay [1] turned out to be 1.3 nM.

In the case of `CNCC(=O)N[C@@H](CCCN=C(N)N)C(=O)N[C@H]1CSSC[C@@H](C(=O)N[C@@H](Cc2c[nH]cn2)C(=O)N2CCC[C@H]2C(=O)N[C@@H](Cc2ccccc2)C(=O)O)NC(=O)[C@H](Cc2ccc(O)cc2)NC(=O)[C@@H](NC(=O)[C@H](CCCN=C(N)N)NC(=O)CNC)CSSC[C@@H](C(=O)N[C@@H](Cc2c[nH]cn2)C(=O)N2CCC[C@H]2C(=O)N[C@@H](Cc2ccccc2)C(=O)O)NC(=O)[C@H](Cc2ccc(O)cc2)NC1=O` (I: H-[Sar]RCYCHPF-OH / II: H-[Sar]RCYCHPF-OH; disulfide I:3-II:5, I:5-II:3), the IC50 in assay [1] is given as 28 nM. This IC50 is about 22-fold higher than that of the compound before.

In the assay listed under Oryctolagus cuniculus, `CC[C@H](C)[C@H](NC(=O)[C@H](Cc1ccc(O)cc1)NC(=O)[C@@H](NC(=O)[C@H](CCCNC(=N)N)NC(=O)[C@@H](N)CC(=O)O)C(C)C)C(=O)N[C@@H](Cc1cnc[nH]1)C(=O)N1CCC[C@H]1C(=O)N[C@@H](Cc1ccccc1)C(=O)O` [ANGIOTENSIN II] had an EC50 of 2.5 nM.
